# Experimental data from ChEMBL document CHEMBL1129661, “The chemistry of Pseudomonic acid. 15. Synthesis and antibacterial activity of a series of 5-alkyl, 5-alkenyl, and 5-heterosubstituted oxazoles” (1996).
# Tests used:
# Streptococcus pyogenes [1] = assay: Minimal inhibitory concentration against Streptococcus pyogenes CN10; type: functional
# How it was run: (§1)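 Agar dilution method. Each plate was spot-inoculated with 1 µL spots, about 10^6 CFU per spot. Plates were incubated 18-24 h at 37 °C.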
# Staphylococcus aureus [2] = assay: Minimal inhibitory concentration of compound against Staphylococcus aureus Russell; type: functional; how it was run: as §1
# Streptococcus pneumoniae [3] = assay: Minimal inhibitory concentration against Streptococcus pneumoniae PU7; type: functional; how it was run: as §1
# Moraxella catarrhalis [4] = assay: Minimal inhibitory concentration of compound against Moraxella catarrhalis 1502; type: functional; how it was run: as §1
# Haemophilus influenzae [5] = assay: Minimal inhibitory concentration against Haemophilus influenzae Q1; type: functional; how it was run: as §1
# Staphylococcus aureus [6] = assay: Minimal inhibitory concentration against Staphylococcus aureus Oxford NCTC 6571; type: functional; how it was run: as §1
# Streptococcus pneumoniae [7] = assay: Minimal inhibitory concentration of compound against Streptococcus pneumoniae PU7; No bacterial growth; type: functional, organism-based; how it was run: as §1
# Haemophilus influenzae [8] = assay: Minimal inhibitory concentration against Haemophilus influenzae WY21; type: functional; how it was run: as §1
# Haemophilus influenzae [9] = assay: Minimal inhibitory concentration against Haemophilus influenzae H128; type: functional; how it was run: as §1
# Moraxella catarrhalis [10] = assay: Minimal inhibitory concentration of compound against Moraxella catarrhalis H; type: functional; how it was run: as §1
# Streptococcus pyogenes [11] = assay: Minimal inhibitory concentration of compound against Streptococcus pyogenes BCA; type: functional; how it was run: as §1
# Moraxella catarrhalis [12] = assay: Minimal inhibitory concentration of compound against Moraxella catarrhalis 1502; No bacterial growth; type: functional, organism-based; how it was run: as §1
# Streptococcus pneumoniae [13] = assay: Minimal inhibitory concentration of compound against Streptococcus pneumoniae 1629; type: functional; how it was run: as §1
SMILES,MIC (Streptococcus pyogenes [1]) [µg/mL],MIC (Staphylococcus aureus [2]) [µg/mL],MIC (Streptococcus pneumoniae [3]) [µg/mL],MIC (Moraxella catarrhalis [4]) [µg/mL],MIC (Haemophilus influenzae [5]) [µg/mL],MIC (Staphylococcus aureus [6]) [µg/mL],MIC (Streptococcus pneumoniae [7]),MIC (Haemophilus influenzae [8]) [µg/mL],MIC (Haemophilus influenzae [9]) [µg/mL],MIC (Moraxella catarrhalis [10]) [µg/mL],MIC (Streptococcus pyogenes [11]) [µg/mL],MIC (Moraxella catarrhalis [12]),MIC (Streptococcus pneumoniae [13]) [µg/mL]
C/C(=C\c1ncc(Sc2ccccc2)o1)C[C@@H]1OC[C@H](C[C@@H]2O[C@H]2[C@@H](C)[C@H](C)O)[C@@H](O)[C@H]1O,4,16,32,8,8,,,,,,,,
COC(=O)c1nc(/C=C(\C)C[C@@H]2OC[C@H](C[C@@H]3O[C@H]3[C@@H](C)[C@H](C)O)[C@@H](O)[C@H]2O)oc1OC,> 128,,> 128,> 128,128,> 128,,,,,,,
C/C(=C\c1ncc(CO)o1)C[C@@H]1OC[C@H](C[C@@H]2O[C@H]2[C@@H](C)[C@H](C)O)[C@@H](O)[C@H]1O,32,,,8,2,32,No growth,,,,,,
C/C(=C\c1ncc(C(=O)[O-])o1)C[C@@H]1OC[C@H](C[C@@H]2O[C@H]2[C@@H](C)[C@H](C)O)[C@@H](O)[C@H]1O.[Na+],> 128,,> 128,> 128,> 128,> 128,,,,,,,
C/C(=C\c1ncc(C2SCCCS2)o1)C[C@@H]1OC[C@H](C[C@@H]2O[C@H]2[C@@H](C)[C@H](C)O)[C@@H](O)[C@H]1O,1,,4,0.5,1,1,,,,,,,
COC(=O)CCCCCCCCc1cnc(/C=C(\C)C[C@@H]2OC[C@H](C[C@@H]3O[C@H]3[C@@H](C)[C@H](C)O)[C@@H](O)[C@H]2O)o1,4,,8,64,4,4,,,,,,,
CCSc1cnc(/C=C(\C)C[C@@H]2OC[C@H](C[C@@H]3O[C@H]3[C@@H](C)[C@H](C)O)[C@@H](O)[C@H]2O)o1,4,,8,8,1,8,,,,,,,
C/C(=C\c1ncc(CCCCCCCCC(=O)[O-])o1)C[C@@H]1OC[C@H](C[C@@H]2O[C@H]2[C@@H](C)[C@H](C)O)[C@@H](O)[C@H]1O.[Na+],1,,4,8,4,4,,,,,,,
C/C(=C\C(=O)OCCCCCCCCC(=O)O)C[C@@H]1OC[C@H](C[C@@H]2O[C@H]2[C@@H](C)[C@H](C)O)[C@@H](O)[C@H]1O [MUPIROCIN],0.13,,0.25,0.25,0.03,0.25,,,,,,,
CCCCc1cnc(/C=C(\C)C[C@@H]2OC[C@H](C[C@@H]3O[C@H]3[C@@H](C)[C@H](C)O)[C@@H](O)[C@H]2O)o1,0.5,,4,4,1,1,,,,,,,
C/C(=C\c1ncc([S+]([O-])c2ccccc2)o1)C[C@@H]1OC[C@H](C[C@@H]2O[C@H]2[C@@H](C)[C@H](C)O)[C@@H](O)[C@H]1O (stereo partly drawn),4,,16,16,2,16,,,,,,,
CCOC(=O)Oc1cnc(/C=C(\C)C[C@@H]2OC[C@H](C[C@@H]3O[C@H]3[C@@H](C)[C@H](C)O)[C@@H](O)[C@H]2O)o1,> 128,,> 128,32,32,> 128,,,,,,,
COC(=O)/C=C\c1cnc(/C=C(\C)C[C@@H]2OC[C@H](C[C@@H]3O[C@H]3[C@@H](C)[C@H](C)O)[C@@H](O)[C@H]2O)o1,16,,16,8,,8,,0.25,,,,,
C/C(=C\c1ncc(N(C)c2ccccc2)o1)C[C@@H]1OC[C@H](C[C@@H]2O[C@H]2[C@@H](C)[C@H](C)O)[C@@H](O)[C@H]1O,16,,32,32,,16,,,16,,,,
C/C(=C\c1ncc(Oc2ccccc2)o1)C[C@@H]1OC[C@H](C[C@@H]2O[C@H]2[C@@H](C)[C@H](C)O)[C@@H](O)[C@H]1O,8,,16,16,,8,,,8,,,,
CC[S+]([O-])c1cnc(/C=C(\C)C[C@@H]2OC[C@H](C[C@@H]3O[C@H]3[C@@H](C)[C@H](C)O)[C@@H](O)[C@H]2O)o1 (stereo partly drawn),8,,4,,0.13,8,,,,16,,,
C/C(=C\c1ncc(CCCC(=O)[O-])o1)C[C@@H]1OC[C@H](C[C@@H]2O[C@H]2[C@@H](C)[C@H](C)O)[C@@H](O)[C@H]1O.[Na+],64,,64,32,,32,,8,,,,,
C/C(=C\c1ncc(C=O)o1)C[C@@H]1OC[C@H](C[C@@H]2O[C@H]2[C@@H](C)[C@H](C)O)[C@@H](O)[C@H]1O,16,,64,8,4,2,,,,,,,
COC(=O)/C=C/c1cnc(/C=C(\C)C[C@@H]2OC[C@H](C[C@@H]3O[C@H]3[C@@H](C)[C@H](C)O)[C@@H](O)[C@H]2O)o1,,,1,,0.5,2,,,,,4,,
COC(=O)CCCc1cnc(/C=C(\C)C[C@@H]2OC[C@H](C[C@@H]3O[C@H]3[C@@H](C)[C@H](C)O)[C@@H](O)[C@H]2O)o1,0.5,,4,2,,1,,1,,,,,
COC(=O)c1nc(/C=C(\C)C[C@@H]2OC[C@H](C[C@@H]3O[C@H]3[C@@H](C)[C@H](C)O)[C@@H](O)[C@H]2O)oc1N1CCCCC1,128,,32,,2,16,,,,,,No growth,
COC(=O)c1cnc(/C=C(\C)C[C@@H]2OC[C@H](C[C@@H]3O[C@H]3[C@@H](C)[C@H](C)O)[C@@H](O)[C@H]2O)o1,8,,8,8,1,4,,,,,,,
C/C(=C\c1ncco1)C[C@@H]1OC[C@H](C[C@@H]2O[C@H]2[C@@H](C)[C@H](C)O)[C@@H](O)[C@H]1O,32,,,4,2,16,,,,,,,128
CCc1cnc(/C=C(\C)C[C@@H]2OC[C@H](C[C@@H]3O[C@H]3[C@@H](C)[C@H](C)O)[C@@H](O)[C@H]2O)o1,,,16,16,2,2,,,,,,,
CCOc1cnc(/C=C(\C)C[C@@H]2OC[C@H](C[C@@H]3O[C@H]3[C@@H](C)[C@H](C)O)[C@@H](O)[C@H]2O)o1,2,,2,4,0.5,2,,,,,,,
C/C(=C\c1ncc(/C=C/C(=O)[O-])o1)C[C@@H]1OC[C@H](C[C@@H]2O[C@H]2[C@@H](C)[C@H](C)O)[C@@H](O)[C@H]1O.[Na+],64,,64,16,16,64,,,,,,,
C/C(=C\c1ncc(N2CCCCC2)o1)C[C@@H]1OC[C@H](C[C@@H]2O[C@H]2[C@@H](C)[C@H](C)O)[C@@H](O)[C@H]1O,4,,8,,0.5,8,,,,8,,,
